Results taken from ChEMBL document CHEMBL1124937 (J Med Chem, 1990).

Key:
[1] = target: Beta-2 adrenergic receptor (Mus musculus, UniProt P18762); test: Ki value was determined by accumulation of c-AMP in S-49 mouse lymphoma cells (Beta2).; assay type: cell-based
Outline: (§1)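 Antagonist Ki from in vitro inhibition of cyclic AMP accumulation, with cAMP quantified by radioimmunoassay. Cells were prepared as in the group's earlier work. Ki was calculated with the Cheng–Prusoff equation. The four single stereoisomers of each derivative, the stereoisomeric mixture and the parent drug were tested. Relative potency is given versus the parent drug.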

Rattus norvegicus [2] = species on record: Rattus norvegicus; test: Relative potency(RP) was determined for the biological activity determined in rat fat cells (Beta1); assay type: functional
Outline: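 Rat fat cells (β1), prepared as previously described, were assayed in vitro for antagonist inhibition of cAMP accumulation, with cAMP measured by radioimmunoassay. Ki values were calculated with the Cheng–Prusoff equation. Potency is expressed relative to the progenitor drug, which was tested alongside the individual stereoisomers and the stereoisomeric mixture.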

Rattus norvegicus [3] = species on record: Rattus norvegicus; test: Biological activity in vitro, Ki value was determined by accumulation of c-AMP in rat fat cells (Beta1).; assay type: functional, cell-based; outline: as §1

Beta-2 adrenergic receptor, sequence (P18762 whole entry): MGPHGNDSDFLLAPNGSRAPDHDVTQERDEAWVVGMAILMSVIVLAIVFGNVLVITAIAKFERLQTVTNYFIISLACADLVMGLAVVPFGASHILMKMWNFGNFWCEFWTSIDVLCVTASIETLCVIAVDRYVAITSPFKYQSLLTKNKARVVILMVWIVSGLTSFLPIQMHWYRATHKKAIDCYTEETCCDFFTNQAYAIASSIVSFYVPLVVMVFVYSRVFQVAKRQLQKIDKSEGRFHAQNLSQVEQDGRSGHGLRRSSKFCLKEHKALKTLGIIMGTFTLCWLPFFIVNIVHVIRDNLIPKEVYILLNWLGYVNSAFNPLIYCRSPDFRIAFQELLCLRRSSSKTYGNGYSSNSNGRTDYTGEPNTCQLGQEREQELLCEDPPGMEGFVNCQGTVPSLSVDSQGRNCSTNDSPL

SMILES	Ki [1]	Relative potency (Rattus norvegicus [2])	Ki (Rattus norvegicus [3])
CC(=O)Nc1ccc(OC[C@H](O)CN[C@@H](C)CCCCC(=O)Nc2ccc(C)cc2)cc1	9.24 µM	0.267	2.62 µM
C[C@H](CCCCC(=O)Nc1ccc(C(F)(F)F)cc1)NC[C@@H](O)COc1cccc2ccccc12	130 µM		
CC(=O)Nc1ccc(OC[C@@H](O)CN[C@@H](C)CCCCC(=O)Nc2ccc(C)cc2)cc1	15.6 µM	0.442	1.58 µM
C[C@@H](CCCCC(=O)Nc1ccc(C(F)(F)F)cc1)NC[C@H](O)COc1cccc2ccccc12	39 µM		
CC(CCCCC(=O)Nc1ccc(C(F)(F)F)cc1)NCC(O)COc1cccc2ccccc12 (stereo unspecified)	78 µM		
CC(=O)Nc1ccc(OCC(O)CNC(C)C)cc1 (stereo unspecified) [PRACTOLOL]			0.7 µM
Cc1ccc(NC(=O)CCCC[C@@H](C)NC[C@@H](O)COc2cccc3ccccc23)cc1	195 µM		
CC(=O)Nc1ccc(OC[C@H](O)CN[C@H](C)CCCCC(=O)Nc2ccc(C(F)(F)F)cc2)cc1	2.17 µM	2.92	0.24 µM
Cc1ccc(NC(=O)CCCCC(C)NCC(O)COc2cccc3ccccc23)cc1 (stereo unspecified)	43.3 µM		
CC(=O)Nc1ccc(OCC(O)CNC(C)CCCCC(=O)Nc2ccc(C)cc2)cc1 (stereo unspecified)	1.18 µM	2.71	0.26 µM
CC(=O)Nc1ccc(OC[C@@H](O)CN[C@@H](C)CCCCC(=O)Nc2ccc(C(F)(F)F)cc2)cc1	2.85 µM	2	0.35 µM
CC(=O)Nc1ccc(OC[C@H](O)CN[C@@H](C)CCCCC(=O)Nc2ccc(C(F)(F)F)cc2)cc1 (mixture of isomers)	62 µM	0.104	6.7 µM
Cc1ccc(NC(=O)CCCC[C@H](C)NC[C@H](O)COc2cccc3ccccc23)cc1	41 µM		
Cc1ccc(NC(=O)CCCC[C@H](C)NC[C@@H](O)COc2cccc3ccccc23)cc1 (racemic)	195 µM		
CC(=O)Nc1ccc(OC[C@@H](O)CN[C@H](C)CCCCC(=O)Nc2ccc(C(F)(F)F)cc2)cc1	0.146 µM	22.6	0.031 µM
CC(=O)Nc1ccc(OC[C@@H](O)CN[C@H](C)CCCCC(=O)Nc2ccc(C)cc2)cc1	0.81 µM	2.71	0.26 µM
C[C@H](CCCCC(=O)Nc1ccc(C(F)(F)F)cc1)NC[C@H](O)COc1cccc2ccccc12	45.9 µM		
C[C@@H](CCCCC(=O)Nc1ccc(C(F)(F)F)cc1)NC[C@@H](O)COc1cccc2ccccc12 (racemic)	179 µM		
CC(=O)Nc1ccc(OC[C@H](O)CN[C@H](C)CCCCC(=O)Nc2ccc(C)cc2)cc1	53.6 µM	0.351	1.99 µM
CC(=O)Nc1ccc(OCC(O)CNC(C)CCCCC(=O)Nc2ccc(C(F)(F)F)cc2)cc1 (stereo unspecified)	0.39 µM	7.8	0.13 µM
Cc1ccc(NC(=O)CCCC[C@@H](C)NC[C@H](O)COc2cccc3ccccc23)cc1	9.07 µM		
